Experiment [1] addresses Melanocortin receptor 5 (Mus musculus, UniProt P41149). The experiment can be described thus: Agonist activity at mouse MC5R expressed in HEK293 cells by beta-galactosidase assay. In kind it is functional, cell-based.
Experiment [2] concerns the target T1, Melanocortin receptor 4 (Mus musculus, UniProt P56450). Description: Displacement of MT2 from mouse MC4R expressed in HEK293 cells. It counts as cell-based. The gist of the method: (§1)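 Antagonism was measured in the same CRE/β-galactosidase assay in HEK-293 cells stably expressing the mouse receptor, as the dose-dependent competitive shift of MTII agonist response. pA2 was obtained by Schild analysis and converted to Ki. Values are means of duplicate wells from at least three independent experiments, ± SEM.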

The target in experiment [3] is T2, Melanocortin receptor 3 (Mus musculus, UniProt P33033). Description: Displacement of MT2 from mouse MC3R expressed in HEK293 cells. It counts as cell-based. The essentials: as §1
T2 sequence (P33033 whole entry): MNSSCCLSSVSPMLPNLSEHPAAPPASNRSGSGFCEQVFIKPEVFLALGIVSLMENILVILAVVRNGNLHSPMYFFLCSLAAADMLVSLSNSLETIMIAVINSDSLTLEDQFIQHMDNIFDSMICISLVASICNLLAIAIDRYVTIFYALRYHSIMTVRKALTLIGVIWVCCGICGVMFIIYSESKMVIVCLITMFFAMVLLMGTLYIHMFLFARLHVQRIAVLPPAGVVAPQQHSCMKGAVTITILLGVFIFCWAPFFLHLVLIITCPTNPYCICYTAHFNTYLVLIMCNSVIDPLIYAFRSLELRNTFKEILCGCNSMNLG
Experiment [4] addresses Melanocortin receptor 4 (Mus musculus) (UniProt P56450). The experiment can be described thus: Agonist activity at mouse MC4R expressed in HEK293 cells by beta-galactosidase assay at 100 uM relative to forskolin. In kind it is functional, cell-based. The conditions noted are these: filed as agonist.
Experiment [5] addresses Melanocortin receptor 3 (Mus musculus) (UniProt P33033). The experiment can be described thus: Agonist activity at mouse MC3R expressed in HEK293 cells by beta-galactosidase assay at 100 uM relative to forskolin. It counts as functional, cell-based. The conditions noted are these: filed as agonist.
Experiment [6] concerns the target Melanocyte-stimulating hormone receptor (Mus musculus, UniProt Q01727). The experiment can be described thus: Agonist activity at mouse MC1R expressed in HEK293 cells by beta-galactosidase assay. In kind it is functional, cell-based.
Experiment [7] has as its target T1, Melanocortin receptor 4. The experiment can be described thus: Agonist activity at mouse MC4R expressed in HEK293 cells by beta-galactosidase assay. It counts as functional, cell-based.
Experiment [8] deals with T2, Melanocortin receptor 3. Description: Agonist activity at mouse MC3R expressed in HEK293 cells by beta-galactosidase assay. In kind it is functional, cell-based.
The species entered for experiment [9] is Mus musculus. Description: Selectivity for mouse MC1R over mouse MC4R.
The species entered for experiment [10] is Mus musculus. Description: Selectivity for mouse MC1R over mouse MC3R.
For experiment [11], the species on record is Mus musculus. The experiment can be described thus: Selectivity for mouse MC1R over mouse MC5R.

Melanocortin receptor 3 (Mus musculus), sequence (P33033 whole entry): as above
Melanocyte-stimulating hormone receptor, sequence (Q01727 whole entry): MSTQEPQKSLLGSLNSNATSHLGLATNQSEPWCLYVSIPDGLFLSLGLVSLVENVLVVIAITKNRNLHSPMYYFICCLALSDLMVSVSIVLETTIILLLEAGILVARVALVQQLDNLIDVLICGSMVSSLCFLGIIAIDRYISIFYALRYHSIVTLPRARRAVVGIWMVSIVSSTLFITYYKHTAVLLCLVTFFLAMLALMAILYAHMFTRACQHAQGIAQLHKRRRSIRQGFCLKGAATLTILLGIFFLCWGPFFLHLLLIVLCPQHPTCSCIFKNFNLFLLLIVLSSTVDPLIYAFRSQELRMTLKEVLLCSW
Melanocortin receptor 5, sequence (P41149 whole entry): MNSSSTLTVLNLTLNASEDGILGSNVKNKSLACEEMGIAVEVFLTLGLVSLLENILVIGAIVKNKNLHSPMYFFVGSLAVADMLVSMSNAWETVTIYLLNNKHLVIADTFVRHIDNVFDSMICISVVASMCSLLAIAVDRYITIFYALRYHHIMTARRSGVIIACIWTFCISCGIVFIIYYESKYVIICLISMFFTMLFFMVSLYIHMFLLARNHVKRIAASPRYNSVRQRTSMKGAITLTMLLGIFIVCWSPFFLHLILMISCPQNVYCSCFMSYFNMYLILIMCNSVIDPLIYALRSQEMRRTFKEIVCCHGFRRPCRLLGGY
T1 sequence (P56450 whole entry): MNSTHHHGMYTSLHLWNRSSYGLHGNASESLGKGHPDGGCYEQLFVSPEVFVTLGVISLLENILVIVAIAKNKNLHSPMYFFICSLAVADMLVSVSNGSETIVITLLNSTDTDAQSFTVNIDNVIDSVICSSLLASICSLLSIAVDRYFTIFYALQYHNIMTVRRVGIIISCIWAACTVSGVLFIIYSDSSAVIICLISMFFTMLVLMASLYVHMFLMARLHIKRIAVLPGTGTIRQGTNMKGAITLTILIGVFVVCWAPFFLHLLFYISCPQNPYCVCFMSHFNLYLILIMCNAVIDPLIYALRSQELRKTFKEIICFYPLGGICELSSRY
Melanocortin receptor 4 (Mus musculus), sequence (P56450 whole entry): as above

For orientation: EC50 means the concentration at which the effect is half-maximal. Read a low EC50 as higher potency in that assay. By pA2 is commonly meant the negative logarithm of the molar antagonist concentration that doubles the agonist concentration needed for the same response. Turning to `CC(C)C[C@H](NC(=O)[C@H](CCCCN)NC(=O)[C@H](CCCNC(=N)N)NC(=O)[C@H](C)NC(=O)[C@H](Cc1ccc(O)cc1)NC(=O)[C@@H]1CSSC[C@H](NC(=O)[C@H](Cc2ccc(O)cc2)NC(=O)[C@H](C)NC(=O)[C@@H](NC(=O)[C@H](C)NC(=O)[C@H](C)NC(=O)[C@@H]2CCCN2C(=O)[C@@H](N)CC(=O)O)[C@@H](C)O)C(=O)N[C@@H](CCCNC(=N)N)C(=O)N[C@H](Cc2ccccc2)C(=O)N[C@@H](Cc2ccccc2)C(=O)N[C@@H](CC(N)=O)C(=O)N[C@@H](C)C(=O)N[C@@H](Cc2ccccc2)C(=O)N1)C(=O)O`, the results for the EC50 in [1] and in [6] were 1.41 µM (agonist) and 0.093 µM (agonist), respectively. Further, the pA2 in experiment [2] was found to be 6.56; in [3], 6.14. In addition, the Activity in experiment [4] is 75%; in experiment [5], 50%.
As for `CC(C)C[C@H](NC(=O)[C@H](CCCCN)NC(=O)[C@H](CCCNC(=N)N)NC(=O)[C@H](C)NC(=O)[C@H](Cc1ccc(O)cc1)NC(=O)[C@@H]1CSSC[C@H](NC(=O)[C@H](Cc2ccc(O)cc2)NC(=O)[C@H](C)NC(=O)[C@@H](NC(=O)[C@H](C)NC(=O)[C@H](C)NC(=O)[C@@H]2CCCN2C(=O)[C@@H](N)CC(=O)O)[C@@H](C)O)C(=O)N[C@H](CCCNC(=N)N)C(=O)N[C@@H](Cc2ccccc2)C(=O)N[C@H](Cc2ccccc2)C(=O)N[C@@H](CC(N)=O)C(=O)N[C@@H](C)C(=O)N[C@@H](Cc2ccccc2)C(=O)N1)C(=O)O`, the figures for the EC50 in experiment [7], in experiment [1] and in [6] were 8.33 µM (agonist), 19.8 µM (agonist) and 5.27 µM (agonist), respectively. Besides, the Activity in [5] was 70%.
Consider `CC(C)C[C@H](NC(=O)[C@H](CCCCN)NC(=O)[C@H](CCCNC(=N)N)NC(=O)[C@H](C)NC(=O)[C@H](Cc1ccc(O)cc1)NC(=O)[C@@H]1CSSC[C@H](NC(=O)[C@H](Cc2ccc(O)cc2)NC(=O)[C@H](C)NC(=O)[C@@H](NC(=O)[C@H](C)NC(=O)[C@H](C)NC(=O)[C@@H]2CCCN2C(=O)[C@@H](N)CC(=O)O)[C@@H](C)O)C(=O)N[C@H](CCCNC(=N)N)C(=O)N[C@H](Cc2ccccc2)C(=O)N[C@H](Cc2ccccc2)C(=O)N[C@@H](CC(N)=O)C(=O)N[C@@H](C)C(=O)N[C@@H](Cc2ccccc2)C(=O)N1)C(=O)O`, for which the EC50 in experiment [7] is 21.5 µM (agonist); in experiment [1] it was 13.2 µM (agonist); in experiment [8], 22.6 µM (agonist); in experiment [6] it was 3.75 µM (agonist).
As for `CC(C)C[C@H](NC(=O)[C@H](CCCCN)NC(=O)[C@H](CCCNC(=N)N)NC(=O)[C@H](C)NC(=O)[C@H](Cc1ccc(O)cc1)NC(=O)[C@@H]1CSSC[C@H](NC(=O)[C@H](Cc2ccc(O)cc2)NC(=O)[C@H](C)NC(=O)[C@@H](NC(=O)[C@H](C)NC(=O)[C@H](C)NC(=O)[C@@H]2CCCN2C(=O)[C@@H](N)CC(=O)O)[C@@H](C)O)C(=O)N[C@@H](CCCNC(=N)N)C(=O)N[C@@H](Cc2ccccc2)C(=O)N[C@H](Cc2ccccc2)C(=O)N[C@@H](CC(N)=O)C(=O)N[C@@H](C)C(=O)N[C@@H](Cc2ccccc2)C(=O)N1)C(=O)O` (stereo in doubt; 4), the EC50 was 3.7 µM (agonist) in [7], 2.22 µM (agonist) in experiment [1], 13.7 µM (agonist) in [8] and 0.12 µM (agonist) in experiment [6].
On to `CC(C)C[C@H](NC(=O)[C@H](CCCCN)NC(=O)[C@H](CCCNC(=N)N)NC(=O)[C@H](C)NC(=O)[C@H](Cc1ccc(O)cc1)NC(=O)[C@@H]1CSSC[C@H](NC(=O)[C@H](Cc2ccc(O)cc2)NC(=O)[C@H](C)NC(=O)[C@@H](NC(=O)[C@H](C)NC(=O)[C@H](C)NC(=O)[C@@H]2CCCN2C(=O)[C@@H](N)CC(=O)O)[C@@H](C)O)C(=O)N[C@@H](CCCNC(=N)N)C(=O)N[C@@H](Cc2ccccc2)C(=O)N[C@H](Cc2ccccc2)C(=O)N[C@@H](CC(N)=O)C(=O)N[C@@H](C)C(=O)N[C@@H](Cc2ccccc2)C(=O)N1)C(=O)O` (stereo in doubt; 1), for which the EC50 was > 100 µM (agonist) in experiment [1] and 0.96 µM (agonist) in experiment [6]. The pA2 in experiment [2] worked out at 6.92; in [3] it was 6.15.
In the case of `CC(C)C[C@H](NC(=O)[C@H](CCCCN)NC(=O)[C@H](CCCNC(=N)N)NC(=O)[C@H](C)NC(=O)[C@H](Cc1ccc(O)cc1)NC(=O)[C@@H]1CSSC[C@H](NC(=O)[C@H](Cc2ccc(O)cc2)NC(=O)[C@H](C)NC(=O)[C@@H](NC(=O)[C@H](C)NC(=O)[C@H](C)NC(=O)[C@@H]2CCCN2C(=O)[C@@H](N)CC(=O)O)[C@@H](C)O)C(=O)N[C@@H](CCCNC(=N)N)C(=O)N[C@H](Cc2ccccc2)C(=O)N[C@H](Cc2ccccc2)C(=O)N[C@@H](CC(N)=O)C(=O)N[C@@H](C)C(=O)N[C@@H](Cc2ccccc2)C(=O)N1)C(=O)O`, the concentration for a half-maximal effect (EC50) was 6.24 µM (agonist) in experiment [7], 11.4 µM (agonist) in experiment [1], 63.3 µM (agonist) in [8] and 0.064 µM (agonist) in experiment [6]. For the same molecule, the Selectivity ratio is 98 in [9], 990 in [10] and 180 in experiment [11].
In the case of `CC(C)C[C@H](NC(=O)[C@H](CCCCN)NC(=O)[C@H](CCCNC(=N)N)NC(=O)[C@H](C)NC(=O)[C@H](Cc1ccc(O)cc1)NC(=O)[C@@H]1CSSC[C@H](NC(=O)[C@H](Cc2ccc(O)cc2)NC(=O)[C@H](C)NC(=O)[C@@H](NC(=O)[C@H](C)NC(=O)[C@H](C)NC(=O)[C@@H]2CCCN2C(=O)[C@@H](N)CC(=O)O)[C@@H](C)O)C(=O)N[C@H](CCCNC(=N)N)C(=O)N[C@H](Cc2ccccc2)C(=O)N[C@@H](Cc2ccccc2)C(=O)N[C@@H](CC(N)=O)C(=O)N[C@@H](C)C(=O)N[C@@H](Cc2ccccc2)C(=O)N1)C(=O)O`, the EC50 in experiment [7] is given as 8.3 µM (agonist); in experiment [1], 4.6 µM (agonist); in [8], 5.51 µM (agonist); in [6], 1.75 µM (agonist).
On to `CC(C)C[C@H](NC(=O)[C@H](CCCCN)NC(=O)[C@H](CCCNC(=N)N)NC(=O)[C@H](C)NC(=O)[C@H](Cc1ccc(O)cc1)NC(=O)[C@@H]1CSSC[C@H](NC(=O)[C@H](Cc2ccc(O)cc2)NC(=O)[C@H](C)NC(=O)[C@@H](NC(=O)[C@H](C)NC(=O)[C@H](C)NC(=O)[C@@H]2CCCN2C(=O)[C@@H](N)CC(=O)O)[C@@H](C)O)C(=O)N[C@H](CCCNC(=N)N)C(=O)N[C@@H](Cc2ccccc2)C(=O)N[C@@H](Cc2ccccc2)C(=O)N[C@@H](CC(N)=O)C(=O)N[C@@H](C)C(=O)N[C@@H](Cc2ccccc2)C(=O)N1)C(=O)O`, for which the results for the half-maximal effective concentration (EC50) in [7], in experiment [1] and in experiment [6] were 37.7 µM (agonist), 18.3 µM (agonist) and 6.33 µM (agonist), respectively. For the same molecule, the Activity in experiment [5] is 70%.

(Values after ChEMBL document CHEMBL1149298, “Stereochemical studies of the monocyclic agouti-related protein (103-122) Arg-Phe-Phe residues: conversion of a melanocortin-4 receptor antagonist into an agonist and results in the discovery of a potent and selective melanocortin-1 agonist” (J Med Chem, 2004).)
